# Test results taken from ChEMBL document CHEMBL1136904, “Histone deacetylase inhibitors with a primary amide zinc binding group display antitumor activity in xenograft model” (Bioorg Med Chem Lett, 2009).
# Calls of active or inactive are those of the source.
# What was measured:
# Mus musculus [1] = test: Toxicity against human HCT116 cells xenografted nude mouse assessed as body weight loss at 150 mg/kg, ip administered once daily for 18 days; type: organism-based, HCT-116; design: dose 150 mg/kg, route intraperitoneal; conditions: in vivo, 432 h
# Histone deacetylase 1 = Histone deacetylase 1 (Homo sapiens, UniProt Q13547); test: Inhibition of C-terminal FLAG tagged HDAC1
# Chain of Histone deacetylase 1 (Q13547 whole entry): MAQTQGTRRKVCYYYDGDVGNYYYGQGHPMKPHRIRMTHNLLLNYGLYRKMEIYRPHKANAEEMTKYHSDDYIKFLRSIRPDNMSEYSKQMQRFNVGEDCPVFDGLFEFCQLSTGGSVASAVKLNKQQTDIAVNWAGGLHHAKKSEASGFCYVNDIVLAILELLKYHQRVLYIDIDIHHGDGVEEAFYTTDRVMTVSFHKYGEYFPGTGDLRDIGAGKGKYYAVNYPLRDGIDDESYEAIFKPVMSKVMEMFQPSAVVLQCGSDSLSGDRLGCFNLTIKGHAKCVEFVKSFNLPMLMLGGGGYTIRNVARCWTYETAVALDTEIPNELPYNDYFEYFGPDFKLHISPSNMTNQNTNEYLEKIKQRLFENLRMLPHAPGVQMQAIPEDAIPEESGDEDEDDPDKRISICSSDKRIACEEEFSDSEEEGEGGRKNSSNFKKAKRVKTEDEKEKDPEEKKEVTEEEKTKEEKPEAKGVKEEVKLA
# HeLa = test: Antiproliferative activity against human HeLa cells after 72 hrs by celltiter-blue cell viability assay; type: functional, cell-based
# Outline: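 72 h proliferation assay in HeLa cervical cancer cells, giving IC50; means of two or more experiments.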
# [2] = Intrinsic clearance in human liver microsomes in presence of NADPH; type: ADME, Microsome
# Outline: (§1)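 Metabolic stability measured in liver microsomes (rat, human, dog) in the presence of NADPH. Intrinsic clearance expressed as µL/min/mg protein.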
# [3] = Intrinsic clearance in rat liver microsomes in presence of NADPH; type: ADME, Microsome; outline: as §1
# [4] = Intrinsic clearance in dog liver microsomes in presence of NADPH; type: ADME, Canis lupus familiaris, Microsome; outline: as §1
# [5] = Intrinsic clearance in human microsomes in presence of UDPGA; type: ADME, Microsome
# Outline: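 Glucuronidation measured in human microsomes in the presence of UDPGA. Intrinsic clearance expressed as µL/min/mg protein.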
# Histone deacetylase 2 = Histone deacetylase 2 (Homo sapiens, UniProt Q92769); test: Inhibition of C-terminal FLAG tagged HDAC2
# Chain of Histone deacetylase 2 (Q92769 whole entry): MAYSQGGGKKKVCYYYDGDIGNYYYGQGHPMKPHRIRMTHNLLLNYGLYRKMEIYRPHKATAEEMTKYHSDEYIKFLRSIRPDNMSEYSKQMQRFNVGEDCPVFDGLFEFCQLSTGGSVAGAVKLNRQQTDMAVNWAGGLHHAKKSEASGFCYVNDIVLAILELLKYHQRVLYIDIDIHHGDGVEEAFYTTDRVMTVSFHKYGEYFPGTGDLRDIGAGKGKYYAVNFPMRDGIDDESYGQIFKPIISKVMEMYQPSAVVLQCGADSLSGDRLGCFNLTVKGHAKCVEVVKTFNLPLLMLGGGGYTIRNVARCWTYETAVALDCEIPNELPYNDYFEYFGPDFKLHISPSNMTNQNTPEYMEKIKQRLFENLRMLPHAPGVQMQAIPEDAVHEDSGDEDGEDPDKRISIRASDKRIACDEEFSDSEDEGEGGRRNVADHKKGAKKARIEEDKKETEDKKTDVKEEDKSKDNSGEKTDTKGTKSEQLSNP
# Histone deacetylase 3 = Histone deacetylase 3 (Homo sapiens, UniProt O15379); test: Inhibition of C-terminal FLAG tagged HDAC3
# Chain of Histone deacetylase 3 (O15379 whole entry, the tested form may be a part): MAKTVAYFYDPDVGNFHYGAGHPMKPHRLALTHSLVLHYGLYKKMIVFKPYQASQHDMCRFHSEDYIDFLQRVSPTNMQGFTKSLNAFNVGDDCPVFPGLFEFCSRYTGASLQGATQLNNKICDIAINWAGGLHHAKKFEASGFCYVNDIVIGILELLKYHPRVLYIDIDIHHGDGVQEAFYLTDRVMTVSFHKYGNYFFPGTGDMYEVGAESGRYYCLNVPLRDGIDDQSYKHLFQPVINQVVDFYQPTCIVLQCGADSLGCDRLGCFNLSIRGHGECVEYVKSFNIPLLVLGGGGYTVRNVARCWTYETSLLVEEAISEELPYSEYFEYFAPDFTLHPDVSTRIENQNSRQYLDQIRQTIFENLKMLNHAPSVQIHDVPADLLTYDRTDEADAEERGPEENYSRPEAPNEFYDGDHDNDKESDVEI
# Histone deacetylase 4 = Histone deacetylase 4 (Homo sapiens, UniProt P56524); test: Inhibition of His-tagged HDAC4 catalytic domain expressed in Escherichia coli
# Chain of Histone deacetylase 4 (P56524 whole entry, the tested form may be a part): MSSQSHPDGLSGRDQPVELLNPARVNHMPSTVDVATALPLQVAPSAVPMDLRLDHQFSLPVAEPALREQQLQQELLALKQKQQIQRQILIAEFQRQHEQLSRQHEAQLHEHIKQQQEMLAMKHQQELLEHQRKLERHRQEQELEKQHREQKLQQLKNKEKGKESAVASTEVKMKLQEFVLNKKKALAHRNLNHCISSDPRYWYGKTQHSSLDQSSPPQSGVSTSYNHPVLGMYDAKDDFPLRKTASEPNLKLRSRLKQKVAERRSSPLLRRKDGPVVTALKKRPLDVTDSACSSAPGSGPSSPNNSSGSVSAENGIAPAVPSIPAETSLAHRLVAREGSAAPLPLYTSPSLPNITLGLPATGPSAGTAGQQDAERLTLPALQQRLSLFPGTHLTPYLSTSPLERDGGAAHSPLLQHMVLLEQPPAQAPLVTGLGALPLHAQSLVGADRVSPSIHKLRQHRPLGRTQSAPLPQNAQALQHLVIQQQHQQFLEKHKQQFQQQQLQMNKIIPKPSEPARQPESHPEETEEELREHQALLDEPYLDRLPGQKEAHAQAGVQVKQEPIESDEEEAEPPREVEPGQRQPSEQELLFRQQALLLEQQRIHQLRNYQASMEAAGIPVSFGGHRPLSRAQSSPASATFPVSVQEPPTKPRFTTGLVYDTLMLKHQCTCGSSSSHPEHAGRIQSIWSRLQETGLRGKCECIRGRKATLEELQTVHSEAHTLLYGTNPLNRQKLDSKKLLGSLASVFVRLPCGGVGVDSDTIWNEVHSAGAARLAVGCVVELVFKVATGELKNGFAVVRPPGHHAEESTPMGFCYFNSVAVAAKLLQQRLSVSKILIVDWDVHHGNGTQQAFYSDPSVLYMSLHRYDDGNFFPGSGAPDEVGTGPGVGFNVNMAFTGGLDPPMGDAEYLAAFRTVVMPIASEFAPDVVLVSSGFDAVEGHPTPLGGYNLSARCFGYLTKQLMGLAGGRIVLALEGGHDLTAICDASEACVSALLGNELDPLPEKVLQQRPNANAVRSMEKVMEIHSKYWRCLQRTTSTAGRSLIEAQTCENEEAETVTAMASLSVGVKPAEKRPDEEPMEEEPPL
# [6] = molecular target: T1, Protein deacetylase HDAC6 (Homo sapiens, UniProt Q9UBN7); test: Inhibition of C-terminal FLAG tagged HDAC6
# T1 sequence (Q9UBN7 whole entry): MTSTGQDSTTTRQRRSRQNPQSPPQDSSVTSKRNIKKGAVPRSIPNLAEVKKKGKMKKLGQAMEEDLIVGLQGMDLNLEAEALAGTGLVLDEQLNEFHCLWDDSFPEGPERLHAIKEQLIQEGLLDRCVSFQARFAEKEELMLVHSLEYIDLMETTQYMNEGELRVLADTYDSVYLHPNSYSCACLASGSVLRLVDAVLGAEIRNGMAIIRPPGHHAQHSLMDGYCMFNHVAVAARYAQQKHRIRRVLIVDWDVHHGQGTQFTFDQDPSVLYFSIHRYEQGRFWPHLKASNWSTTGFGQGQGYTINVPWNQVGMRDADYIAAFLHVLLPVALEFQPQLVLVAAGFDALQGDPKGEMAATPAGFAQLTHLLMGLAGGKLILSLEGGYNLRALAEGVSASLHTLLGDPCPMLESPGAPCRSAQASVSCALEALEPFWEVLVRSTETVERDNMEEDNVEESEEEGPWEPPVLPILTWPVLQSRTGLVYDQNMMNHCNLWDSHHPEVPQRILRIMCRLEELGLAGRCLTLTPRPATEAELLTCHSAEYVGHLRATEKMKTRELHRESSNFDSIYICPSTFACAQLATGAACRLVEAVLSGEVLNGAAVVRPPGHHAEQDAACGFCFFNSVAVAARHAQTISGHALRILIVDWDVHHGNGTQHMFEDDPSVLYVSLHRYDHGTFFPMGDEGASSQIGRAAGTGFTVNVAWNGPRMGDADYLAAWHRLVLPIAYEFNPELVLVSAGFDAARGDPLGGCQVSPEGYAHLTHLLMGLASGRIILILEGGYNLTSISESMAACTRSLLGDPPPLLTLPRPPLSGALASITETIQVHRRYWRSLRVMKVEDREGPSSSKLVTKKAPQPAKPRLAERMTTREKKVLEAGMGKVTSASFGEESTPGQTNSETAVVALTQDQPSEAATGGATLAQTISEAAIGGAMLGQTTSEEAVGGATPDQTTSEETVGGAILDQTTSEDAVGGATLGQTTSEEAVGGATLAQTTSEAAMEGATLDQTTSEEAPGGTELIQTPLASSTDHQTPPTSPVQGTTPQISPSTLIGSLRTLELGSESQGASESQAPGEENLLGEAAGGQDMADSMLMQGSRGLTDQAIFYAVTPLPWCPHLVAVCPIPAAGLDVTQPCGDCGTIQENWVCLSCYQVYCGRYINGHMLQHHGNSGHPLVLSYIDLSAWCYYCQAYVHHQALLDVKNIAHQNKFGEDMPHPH
# Histone deacetylase 8 = molecular target: T2, Histone deacetylase 8 (Homo sapiens, UniProt Q9BY41); test: Inhibition of His-tagged HDAC8 catalytic domain expressed in Escherichia coli
# T2 sequence (Q9BY41 whole entry): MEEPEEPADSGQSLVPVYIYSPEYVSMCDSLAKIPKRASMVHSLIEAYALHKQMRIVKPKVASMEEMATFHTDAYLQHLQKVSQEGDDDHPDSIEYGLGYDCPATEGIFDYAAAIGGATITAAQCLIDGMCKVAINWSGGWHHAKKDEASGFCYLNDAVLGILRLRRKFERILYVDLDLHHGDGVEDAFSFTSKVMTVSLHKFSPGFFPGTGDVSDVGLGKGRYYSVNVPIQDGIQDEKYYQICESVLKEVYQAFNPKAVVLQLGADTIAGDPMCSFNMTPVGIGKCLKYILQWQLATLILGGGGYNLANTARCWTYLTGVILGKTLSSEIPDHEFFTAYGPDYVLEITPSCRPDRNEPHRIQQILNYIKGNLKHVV
# HCT-116 [7] = test: Antiproliferative activity against human HCT116 cells after 72 hrs by celltiter-blue cell viability assay; type: functional, cell-based; conditions: HCT-116, 72 h
# A549 = test: Antiproliferative activity against human A549 cells after 72 hrs by celltiter-blue cell viability assay; type: functional, cell-based; conditions: A549, 72 h
# [8] = Toxicity in ip dosed mouse assessed as maximum tolerated dose administered daily for 2 weeks; type: organism-based; conditions: in vivo
# Outline: (§2)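 Preliminary tolerability study in mice, with intraperitoneal dosing once daily for 2 weeks. The maximum tolerated dose was defined as the dose giving no mortality and body weight loss below 5%.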
# Mus musculus [9] = test: Toxicity in mouse assessed as mortality at 100 mg/kg, ip administered daily for 2 weeks; type: organism-based; design: dose 100 mg/kg, route intraperitoneal; conditions: in vivo, 336 h; outline: as §2
# Mus musculus [10] = test: Toxicity in mouse assessed as body weight loss at 100 mg/kg, ip administered daily for 2 weeks; type: organism-based; design: dose 100 mg/kg, route intraperitoneal; conditions: in vivo, 336 h
# Outline: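 Preliminary MTD study in mice. Intraperitoneal dosing once daily for 2 weeks, tracking mortality and body weight loss. Tolerated dose defined as no mortality and body weight loss below 5%.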
# HCT-116 [11] = test: Antitumor activity against human HCT116 cells xenografted nude mouse assessed as tumor growth inhibition at 100 mg/kg, ip administered once daily for 18 days relative to control; type: functional; conditions: HCT-116, ip, 432 h, route intraperitoneal, read-out: TGI
# Outline: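 HCT116 human colon carcinoma xenografts in nude mice, 12 per group. Dosed intraperitoneally once daily for 18 days and compared with vehicle-treated animals. Tumor growth followed over time and reported as mean ± SEM.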
# Mus musculus [12] = test: Toxicity against human HCT116 cells xenografted nude mouse assessed as body weight loss at 100 mg/kg, ip administered once daily for 18 days; type: organism-based, HCT-116; design: dose 100 mg/kg, route intraperitoneal; conditions: in vivo, 432 h
# Mus musculus [13] = test: Increase in histone acetylation in human HCT116 cells xenografted nude mouse at 100 mg/kg, ip measured for 24 hrs; type: functional, organism-based; design: dose 100 mg/kg; conditions: HCT-116
# Outline: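 Target engagement in nude mice bearing HCT116 xenografts, 4 per group. Single ip dose of 100 mpk, with vehicle controls. Histone acetylation measured in tumor biopsies at time points after administration and reported as mean ± SEM.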
smiles,measurement,setting,value
O=C(CCCCCCC(=O)Nc1ccccc1)NO [VORINOSTAT],Activity,Mus musculus [1],< 5%
O=C(O)CCCCC[C@H](NC(=O)c1cncs1)c1ncc(-c2ccc3ccccc3c2)[nH]1,IC50,Histone deacetylase 1,23 nM
same,IC50,HeLa,5.8 µM
COc1ccc2[nH]c(C)c(CC(=O)N[C@@H](CCCCCC(=O)NCc3ccccc3)c3ncc(-c4ccc5ccccc5c4)[nH]3)c2c1,IC50,Histone deacetylase 1,1000 nM
same,IC50,HeLa,6.8 µM
CNC(=O)CCCCC[C@H](NC(=O)Cc1c(C)[nH]c2ccc(OC)cc12)c1ncc(-c2ccc3ccccc3c2)[nH]1,IC50,Histone deacetylase 1,120 nM
same,IC50,HeLa,1.7 µM
COc1ccc2[nH]c(C)c(CC(=O)N[C@@H](CCCCCC(=O)Nc3ccccc3N)c3ncc(-c4ccc5ccccc5c4)[nH]3)c2c1,IC50,Histone deacetylase 1,110 nM
same,IC50,HeLa,1.34 µM
COc1ccc2[nH]c(C)c(CC(=O)N[C@@H](CCCCCC(=O)O)c3ncc(-c4ccc5ccccc5c4)[nH]3)c2c1,microsomal CLint,[2],9 µL/min/mg
same,IC50,Histone deacetylase 1,28 nM
same,IC50,HeLa,0.39 µM
same,microsomal CLint,[3],177 µL/min/mg
same,microsomal CLint,[4],3 µL/min/mg
same,microsomal CLint,[5],24 µL/min/mg
CCC(=O)CCCCC[C@H](NC(=O)Cc1c(C)[nH]c2ccc(OC)cc12)c1ncc(-c2ccc3ccccc3c2)[nH]1,IC50,Histone deacetylase 1,27 nM
same,IC50,HeLa,0.2 µM
CN1CC[C@H](C(=O)N[C@@H](CCCCCC(=O)O)c2ncc(-c3ccc4ccccc4c3)[nH]2)C1,IC50,Histone deacetylase 1,40 nM
same,IC50,HeLa,> 25 µM
CONC(=O)CCCCC[C@H](NC(=O)Cc1c(C)[nH]c2ccc(OC)cc12)c1ncc(-c2ccc3ccccc3c2)[nH]1,IC50,Histone deacetylase 1,34 nM
same,IC50,HeLa,0.66 µM
COc1ccc2[nH]c(C)c(CC(=O)N[C@@H](CCCCCC(=O)NC(C)C)c3ncc(-c4ccc5ccccc5c4)[nH]3)c2c1,IC50,Histone deacetylase 1,480 nM
same,IC50,HeLa,12 µM
COc1ccc2[nH]c(C)c(CC(=O)N[C@@H](CCCCCC(=O)NO)c3ncc(-c4ccc5ccccc5c4)[nH]3)c2c1,IC50,Histone deacetylase 1,3 nM
same,IC50,HeLa,0.18 µM
COc1ccc2[nH]c(C)c(CC(=O)N[C@@H](CCCCCC(=O)NS(=O)(=O)C(F)(F)F)c3ncc(-c4ccc5ccccc5c4)[nH]3)c2c1,IC50,Histone deacetylase 1,94 nM
same,IC50,HeLa,33.5 µM
COc1ccc2[nH]c(C)c(CC(=O)N[C@@H](CCCCCC(=O)Nc3ccccc3)c3ncc(-c4ccc5ccccc5c4)[nH]3)c2c1,IC50,Histone deacetylase 1,200 nM
same,IC50,HeLa,5.9 µM
COc1ccc2[nH]c(C)c(CC(=O)N[C@@H](CCCCCC(C)=O)c3ncc(-c4ccccc4)[nH]3)c2c1,IC50,Histone deacetylase 1,27 nM
CN(C)S(=O)(=O)N[C@@H](CCCCCC(=O)O)c1ncc(-c2ccc3ccccc3c2)[nH]1,IC50,Histone deacetylase 1,220 nM
same,IC50,HeLa,26.4 µM
O=C(O)CCCCC[C@H](NS(=O)(=O)c1ccccc1[N+](=O)[O-])c1ncc(-c2ccc3ccccc3c2)[nH]1,IC50,Histone deacetylase 1,19 nM
same,IC50,HeLa,6.86 µM
CN1CC[C@@H](C(=O)N[C@@H](CCCCCC(=O)O)c2ncc(-c3ccc4ccccc4c3)[nH]2)C1,IC50,Histone deacetylase 1,73 nM
same,IC50,HeLa,> 25 µM
COc1ccc2[nH]c(C)c(CC(=O)N[C@@H](CCCCCC(=O)N(C)C)c3ncc(-c4ccc5ccccc5c4)[nH]3)c2c1,IC50,Histone deacetylase 1,170 nM
same,IC50,HeLa,3.8 µM
COc1ccc2[nH]c(C)c(CC(=O)N[C@@H](CCCCCC(=O)Nc3nncs3)c3ncc(-c4ccc5ccccc5c4)[nH]3)c2c1,IC50,Histone deacetylase 1,350 nM
same,IC50,HeLa,4.7 µM
COc1ccc2[nH]c(C)c(CC(=O)N[C@@H](CCCCCC(=O)NS(C)(=O)=O)c3ncc(-c4ccc5ccccc5c4)[nH]3)c2c1,IC50,Histone deacetylase 1,47 nM
same,IC50,HeLa,8 µM
CN1CCC(C(=O)N[C@@H](CCCCCC(=O)O)c2ncc(-c3ccc4ccccc4c3)[nH]2)CC1,IC50,Histone deacetylase 1,35 nM
same,IC50,HeLa,35 µM
CCC(=O)CCCCC[C@@H]1NC(=O)[C@H]2CCCCN2C(=O)[C@H]([C@@H](C)CC)NC(=O)[C@H](Cc2cn(OC)c3ccccc23)NC1=O [APICIDIN],IC50,HeLa,0.29 µM
CCNC(=O)CCCCC[C@H](NC(=O)Cc1c(C)[nH]c2ccc(OC)cc12)c1ncc(-c2ccc3ccccc3c2)[nH]1,IC50,Histone deacetylase 1,66 nM
same,IC50,HeLa,2.7 µM
COc1ccc2[nH]c(C)c(CC(=O)N[C@@H](CCCCCC(N)=O)c3ncc(-c4ccc5ccccc5c4)[nH]3)c2c1,IC50,HeLa,0.44 µM
same,IC50,Histone deacetylase 2,160 nM
same,IC50,Histone deacetylase 3,250 nM
same,IC50,Histone deacetylase 4,> 10 µM
same,IC50,[6],120 nM
same,IC50,Histone deacetylase 8,> 5 µM
same,IC50,HCT-116 [7],860 nM
same,IC50,A549,3.56 µM
same,MTD at 336 h,[8],100 mg/kg
same,Activity,Mus musculus [9],Non-toxic
same,Activity,Mus musculus [10],< 5%
same,inhibition in vivo at 100 mg/kg,HCT-116 [11],29%
same,Activity,Mus musculus [12],< 5%
same,Activity,Mus musculus [13],Active
